These results are taken from ChEMBL document CHEMBL4368937, “Design, synthesis and biological evaluation of low molecular weight CXCR4 ligands” (Bioorg Med Chem, 2019).

Where only a bound is given, the exact number is not on record here.

For data set [1], the target named is T1, C-X-C chemokine receptor type 4 (Homo sapiens, UniProt P61073). The experiment in a line: Competitive inhibition of TAMRAAc-TZ14011 binding to CXCR4 (unknown origin) expressed in CHO cells at 1 uM in absence of ZnCl2 by NanoBRET assay relative to control. It is filed as cell-based. The method, boiled down: (§1)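 Single-point competition in CHO cells stably expressing N-terminally Nluc-tagged CXCR4 (5 x 10^4 cells, seeded 24 h earlier at 37 °C, 5% CO2, medium then replaced with OptiMEM). Cells were incubated with 10 nM TAMRA-Ac-TZ14011 plus 1 µM compound, without or with 10 µM ZnCl2 (10 eq), for 1 h at 25 °C. Furimazine was added and BRET read as acceptor (>610 nm) over donor (460 nm). Inhibition is relative to no compound and to excess Ac-TZ14011; mean ± SEM, n = 3.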
(In general: BRET reads energy transfer from a luciferase to a nearby fluorophore.)

The target of data set [2] is T1, C-X-C chemokine receptor type 4. The experiment in a line: Competitive inhibition of [125I]-CXCL12 binding to CXCR4 in human Jurkat cells at 1 uM in absence of ZnCl2 after 2 hrs by gamma counting analysis relative to control. The format is cell-based.
For data set [3] the target is unchanged. Put plainly: Competitive inhibition of TAMRAAc-TZ14011 binding to CXCR4 (unknown origin) expressed in CHO cells in presence of ZnCl2 by NanoBRET assay relative to control. The format is cell-based. The method, boiled down:
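Cells were incubated with 10 nM TAMRA-Ac-TZ14011 and compound plus ZnCl2 (10 eq). Furimazine was added and BRET ratio taken as >610 nm over 460 nm emission. Inhibition is scaled between no compound and excess Ac-TZ14011.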

Data set [4] relates to Human immunodeficiency virus 1. Put plainly: Antiviral activity against X4 tropic HIV-1 NL4-3 infected in human MT4 cells assessed as protection against virus-induced cytopathic effect in absence of ZnCl2 after 5 days by MTT assay. It is filed as functional, organism-based. The note with it: Human immunodeficiency virus 1, NL4-3, MT4, 120 h. The method, boiled down: (§2)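 Protection of MT-4 cells from X4 HIV-1 NL4-3 cytopathicity. Infected cells (MOI 0.001, 2.0 × 10^4 cells/well) received graded compound concentrations, without or with ZnCl2 (10 eq), for 5 days at 37 °C. Viable cells were counted by MTT. EC50 is the concentration giving 50% protection; mean of at least three independent experiments.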
For orientation: Protection from cytopathic effect is a common read-out in antiviral testing.

Data set [5] deals with T1, C-X-C chemokine receptor type 4. Put plainly: Competitive inhibition of TAMRAAc-TZ14011 binding to CXCR4 (unknown origin) expressed in CHO cells at 1 uM in presence of ZnCl2 by NanoBRET assay relative to control. It is filed as cell-based. The method, boiled down:
as §1

The target is the same in data set [6]. The experiment in a line: Competitive inhibition of [125I]-CXCL12 binding to CXCR4 in human Jurkat cells at 1 uM in presence of ZnCl2 after 2 hrs by gamma counting analysis relative to control. The format is cell-based.
Data set [7] in a line: Cytotoxicity against human MT4 cells in absence of ZnCl2. The format is cell-based.
Data set [8] in a line: Cytotoxicity against human MT4 cells in presence of ZnCl2. It is filed as cell-based. The method, boiled down: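 MT-4 viability with compound plus ZnCl2 (10 eq). CC50 is the concentration giving 50% reduction in viable cells; mean of at least three independent experiments.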
Data set [9] deals with Human immunodeficiency virus 1. Put plainly: Antiviral activity against X4 tropic HIV-1 NL4-3 infected in human MT4 cells assessed as protection against virus-induced cytopathic effect in presence of ZnCl2 after 5 days by MTT assay. The note with it: Human immunodeficiency virus 1, NL4-3, MT4, 120 h. It is filed as functional, organism-based. The method, boiled down:
as §2

The test system of data set [10] is Human immunodeficiency virus 1. Put plainly: Antiviral activity against R5 tropic HIV-1 NL(AD8) infected in human MT4 cells assessed as protection against virus-induced cytopathic effect at 10 uM in presence of ZnCl2 after 5 days by MTT assay. The note with it: Human immunodeficiency virus 1, NL(AD8), MT4, 120 h. It is filed as functional.
For data set [11], the system named is Human immunodeficiency virus 1. Put plainly: Antiviral activity against R5 tropic HIV-1 NL(AD8) infected in human MT4 cells assessed as protection against virus-induced cytopathic effect at 10 uM in absence of ZnCl2 after 5 days by MTT assay. The note with it: Human immunodeficiency virus 1, NL(AD8), MT4, 120 h. The format is functional.

T1 sequence (P61073 whole entry): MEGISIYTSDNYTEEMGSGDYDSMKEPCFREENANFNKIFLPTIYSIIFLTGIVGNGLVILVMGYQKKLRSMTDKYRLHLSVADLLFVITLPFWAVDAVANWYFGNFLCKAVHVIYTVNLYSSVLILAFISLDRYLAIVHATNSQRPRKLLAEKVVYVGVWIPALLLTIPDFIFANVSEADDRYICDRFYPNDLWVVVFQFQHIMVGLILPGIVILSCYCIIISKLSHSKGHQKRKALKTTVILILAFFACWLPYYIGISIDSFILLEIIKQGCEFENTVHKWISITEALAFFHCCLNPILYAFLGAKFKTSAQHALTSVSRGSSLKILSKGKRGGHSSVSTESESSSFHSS

One may read the inhibition as the change of the read-out against control, counted positive when it falls. A word on the IC50: it is the concentration that gives 50% inhibition. The term EC50 denotes the midpoint of the concentration-response curve. In general, CC50 refers to the concentration at which the toxic effect on the cells reaches its halfway point. As for `c1ccc(CN(Cc2ccc3c(CN4CCCNCCNCCCNCC4)cccc3c2)Cc2ccccn2)nc1`, the inhibition in data set [1] was 81.5%; in [2] it was 81.7%; in data set [5] it was 107%; in data set [6], 77.3%. Moreover, the IC50 in data set [3] came to 1.6 nM. In addition, the EC50 is 220 nM in [4] and 28 nM in [9]. Moreover, the CC50 in [7] and in data set [8] was more than 10000 nM throughout. Also, the inhibition at 10 µM in data set [10] and in data set [11] was less than 30% in each case.

For the compound `c1ccc(CN(Cc2ccc(CN3CCCNCCNCCCNCC3)cc2)Cc2ccccn2)nc1`, the inhibition in data set [1] worked out at 101%; in data set [2], 110%; in data set [5], 83.7%; in [6], 82.5%. The concentration for half-maximal inhibition (IC50) in data set [3] worked out at 32 nM. Also, the EC50 came out at 6.5 nM in [4] and 2.7 nM in data set [9]. For the same compound, the half-maximal cytotoxic concentration (CC50) in data set [7] and in [8] was more than 10000 nM throughout.

On to `c1ccc(CN(Cc2ccc3cc(CN4CCCNCCNCCCNCC4)ccc3c2)Cc2ccccn2)nc1`, for which the inhibition in data set [1] came to 80.7%; in data set [2] it was 98.2%; in data set [5] it was 89.9%; in data set [6], 99.6%. Further, the IC50 in data set [3] came to 10 nM. The results for the EC50 in [4] and in data set [9] were 470 nM and 240 nM, respectively. The 50% cytotoxic concentration (CC50) in [7] and in data set [8] was more than 10000 nM throughout. The inhibition at 10 µM in [10] and in data set [11] was less than 30% in each case.

In the case of `c1ccc(CN(Cc2ccccn2)Cc2ccccc2-c2cccc(CN3CCCNCCNCCCNCC3)c2)nc1`, the inhibition in data set [1] was found to be 56%; in data set [2] it was 41.9%; in [5] it was 102%; in data set [6], 100%. The IC50 in data set [3] is 7.9 nM. In addition, the EC50 in data set [4] turned out to be 40 nM; in data set [9], 13 nM. In data set [7], the CC50 is more than 10000 nM. Further, the inhibition at 10 µM in data set [10] and in [11] was less than 30% in each case.

Regarding `c1ccc(CN(Cc2ccc(-c3ncccc3CN3CCCNCCNCCCNCC3)cc2)Cc2ccccn2)nc1`, the inhibition in data set [1] was determined as 31.9%; in data set [2], 41.4%; in data set [5], 93.9%; in [6], 88.5%. The half-maximal inhibitory concentration (IC50) in data set [3] was 4.5 nM. The 50% effective concentration (EC50) in data set [4] is 110 nM; in [9], 61 nM. Moreover, the CC50 in data set [7] was more than 10000 nM. Moreover, the inhibition at 10 µM in data set [10] and in [11] was less than 30% in each case.

With `c1ccc(CN(Cc2ccnc(-c3cccc(CN4CCCNCCNCCCNCC4)c3)c2)Cc2ccccn2)nc1`, the inhibition in data set [1] is 47.6%; in [2] it was 63%; in data set [5], 93.4%; in data set [6] it was 84.7%. Besides, the IC50 in data set [3] turned out to be 3.5 nM. The values for the EC50 in data set [4] and in data set [9] were 170 nM and 28 nM, respectively. In addition, the CC50 in data set [7] is more than 10000 nM. The inhibition at 10 µM in data set [10] and in data set [11] was less than 30% throughout.
